Experiments:
[1] = Cytotoxicity against wild-type MDCK2 cells assessed as reduction in cell viability after 72 hrs by MTT assay; format: cell-based, Canis lupus familiaris; details: dog, wild-type MDCK2 (MDCK-II) cells
Method in brief: (§1)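 MDCK II cells retrovirally transfected with human ABCG2-GFP cDNA, and wild-type MDCK II, in DMEM with 10% FBS. Seeded at 3 x 10^3 cells/well and attached 6 h at 37 °C, 5% CO2. Compounds up to 100 µM for 72 h. Controls were 10% DMSO and medium. MTT (5 mg/ml) added for 1 h, read at 570 nm minus 690 nm. Data normalised; GI50 from variable-slope sigmoidal fit.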

[2] = Cytotoxicity against MDCK2 cells expressing human ABCG2 assessed as reduction in cell viability after 72 hrs by MTT assay; format: ADME, cell-based, Canis lupus familiaris; details: dog, MDCK2 (MDCK-II) cells expressing human ABCG2; method in brief: as §1
[3] = target: ABCB1 (Homo sapiens, UniProt P08183); assay: Inhibition of ABCB1 in human A2780/ADR cells assessed as reduction in calcein AM efflux at 10 uM pre-incubated for 30 mins before calcein AM addition and measured for 60 mins by microplate reader analysis relative to control; format: cell-based; details: probe calcein AM
Sequence of ABCB1 (P08183 whole entry): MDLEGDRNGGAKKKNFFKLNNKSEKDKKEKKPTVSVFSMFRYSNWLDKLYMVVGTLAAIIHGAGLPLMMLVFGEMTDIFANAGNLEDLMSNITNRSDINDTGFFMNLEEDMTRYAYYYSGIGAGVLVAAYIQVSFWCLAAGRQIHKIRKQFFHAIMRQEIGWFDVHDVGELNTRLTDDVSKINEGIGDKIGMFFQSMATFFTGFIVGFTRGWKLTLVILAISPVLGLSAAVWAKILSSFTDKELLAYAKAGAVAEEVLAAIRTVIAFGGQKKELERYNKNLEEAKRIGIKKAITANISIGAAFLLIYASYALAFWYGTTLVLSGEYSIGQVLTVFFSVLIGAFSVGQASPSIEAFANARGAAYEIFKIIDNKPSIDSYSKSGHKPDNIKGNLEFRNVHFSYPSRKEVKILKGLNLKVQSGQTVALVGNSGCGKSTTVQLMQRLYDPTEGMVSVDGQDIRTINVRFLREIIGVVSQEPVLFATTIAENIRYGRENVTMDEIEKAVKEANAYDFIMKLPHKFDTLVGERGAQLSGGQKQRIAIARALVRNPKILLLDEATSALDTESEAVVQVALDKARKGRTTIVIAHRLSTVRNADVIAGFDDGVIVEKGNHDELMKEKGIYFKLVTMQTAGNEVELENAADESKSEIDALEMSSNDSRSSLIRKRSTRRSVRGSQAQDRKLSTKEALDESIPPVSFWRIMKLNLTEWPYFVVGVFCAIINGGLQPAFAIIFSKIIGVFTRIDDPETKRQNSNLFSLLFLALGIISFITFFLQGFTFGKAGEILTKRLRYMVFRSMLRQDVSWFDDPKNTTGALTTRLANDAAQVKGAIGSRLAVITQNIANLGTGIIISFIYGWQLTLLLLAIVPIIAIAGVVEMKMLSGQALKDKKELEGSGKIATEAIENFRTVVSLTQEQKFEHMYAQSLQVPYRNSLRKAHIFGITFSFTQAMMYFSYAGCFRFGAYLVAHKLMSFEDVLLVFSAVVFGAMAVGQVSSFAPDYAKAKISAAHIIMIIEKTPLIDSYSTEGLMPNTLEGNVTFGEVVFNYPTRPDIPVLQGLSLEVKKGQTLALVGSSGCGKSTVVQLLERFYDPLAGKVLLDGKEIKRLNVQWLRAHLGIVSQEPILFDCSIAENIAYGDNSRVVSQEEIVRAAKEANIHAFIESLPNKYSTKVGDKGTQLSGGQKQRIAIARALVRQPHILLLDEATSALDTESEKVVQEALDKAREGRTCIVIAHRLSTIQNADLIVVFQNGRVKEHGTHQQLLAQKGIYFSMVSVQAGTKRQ
Method in brief: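 Compound at 10 µM pre-incubated 30 min at 37 °C. Calcein AM added from 3.125 µM solution. Fluorescence (ex 485/em 520 nm) read every 60 s for 60 min.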

[4] = target: T1, Broad substrate specificity ATP-binding cassette transporter ABCG2 (Homo sapiens, UniProt Q9UNQ0); assay: Inhibition of human ABCG2 expressed in MDCK2 cells assessed as reduction in Hoechst 33342 efflux pre-incubated for 30 mins before Hoechst 33342 addition and measured for 120 mins by microplate reader analysis; format: cell-based; details: read-out: IC50
T1 sequence (Q9UNQ0 whole entry): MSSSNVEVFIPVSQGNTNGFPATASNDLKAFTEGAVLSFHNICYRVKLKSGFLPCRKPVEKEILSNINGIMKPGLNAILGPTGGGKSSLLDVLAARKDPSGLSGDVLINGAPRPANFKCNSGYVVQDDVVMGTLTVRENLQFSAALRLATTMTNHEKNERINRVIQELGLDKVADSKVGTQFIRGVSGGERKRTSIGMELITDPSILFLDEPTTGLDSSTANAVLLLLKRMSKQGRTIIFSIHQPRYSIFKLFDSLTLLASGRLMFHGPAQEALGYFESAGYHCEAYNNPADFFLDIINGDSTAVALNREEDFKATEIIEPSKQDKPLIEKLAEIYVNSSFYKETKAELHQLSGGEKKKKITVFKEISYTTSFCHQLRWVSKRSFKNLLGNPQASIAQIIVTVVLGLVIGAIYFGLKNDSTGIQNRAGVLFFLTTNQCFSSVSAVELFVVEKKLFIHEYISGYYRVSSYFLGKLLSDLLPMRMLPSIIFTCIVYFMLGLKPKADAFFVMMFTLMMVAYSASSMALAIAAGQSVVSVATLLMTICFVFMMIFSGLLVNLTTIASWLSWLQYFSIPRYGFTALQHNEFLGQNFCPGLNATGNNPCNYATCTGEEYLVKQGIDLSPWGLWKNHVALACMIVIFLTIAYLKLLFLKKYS
Method in brief: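 Compound dilutions up to 10 µM (from 10 mM DMSO stocks) pre-incubated 30 min at 37 °C. Hoechst 33342 then added from 6 µM solution. Fluorescence (ex 355/em 460 nm) read each 60 s over 120 min.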

[5] = Ratio of GI50 for MDCK2 cells expressing human ABCG2 to IC50 for human ABCG2 expressed in MDCK2 cells
[6] = Ratio of GI50 for wild-type MDCK2 cells to IC50 for human ABCG2 expressed in MDCK2 cells
[7] = target: T1, Broad substrate specificity ATP-binding cassette transporter ABCG2; assay: Reversal of human ABCG2-mediated resistance to SN-38 in human ABCG2 expressed MDCK2 cells assessed as reduction in SN-38 GI50 after 72 hrs by MTT assay
[8] = target: T1, Broad substrate specificity ATP-binding cassette transporter ABCG2; assay: Inhibition of human ABCG2 expressed in baculovirus infected Sf9 cell membrane assessed as inhibition of vanadate sensitive basal ATPase activity after 20 mins by colorimetric method
Method in brief: (§2)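 Cholesterol-loaded membranes from Sf9 cells infected with baculovirus carrying human wild-type ABCG2; 10 µg protein per reaction. Buffer: 40 mM MOPS-Tris pH 7.0, 50 mM KCl, 2 mM DTT, 0.5 mM EGTA-Tris, 5 mM azide, 1 mM ouabain. Started with 3.3 mM MgATP, 20 min at 37 °C, stopped with SDS. Pi measured by molybdate/ascorbate colour at 880 nm against K2HPO4 standard.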

[9] = target: T1, Broad substrate specificity ATP-binding cassette transporter ABCG2; assay: Inhibition of human ABCG2 expressed in baculovirus infected Sf9 cell membrane assessed as inhibition of vanadate sensitive quercetin-stimulated ATPase activity after 20 mins by colorimetric method; method in brief: as §2
[10] = target: T2, ABCG2 (Homo sapiens, UniProt Q9UNQ0); assay: Ratio of IC50 for human ABCG2 expressed in baculovirus infected Sf9 cell membrane assessed as inhibition of vanadate sensitive quercetin-stimulated ATPase activity to IC50 for human ABCG2 expressed in baculovirus infected Sf9 cell membrane assessed as inhibition of vanadate sensitive basal ATPase activity; details: read-out: Ratio IC50
T2 sequence (Q9UNQ0 whole entry): T1 sequence (Q9UNQ0 whole entry)

[11] = target: T1, Broad substrate specificity ATP-binding cassette transporter ABCG2; assay: Inhibition of human ABCG2 expressed in baculovirus infected Sf9 cell membrane assessed as inhibition of vanadate sensitive ATPase activity at 1 uM after 20 mins by colorimetric method; details: sf9, 20 min
[12] = target: T1, Broad substrate specificity ATP-binding cassette transporter ABCG2; assay: Inhibition of human ABCG2 expressed in MDCK2 cells assessed as reduction in pheophorbide A efflux pre-incubated for 30 mins before pheophorbide A addition and measured for 120 mins by flow cytometry; details: read-out: IC50
[13] = Solubility in pH 7.4 Krebs-HEPES buffer assessed as absorbance value at 10 uM after 2 hrs by UV-visible spectrophotometric analysis relative to control; format: physicochemical; details: pH 7.4, 2 h
Method in brief: (§3)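 10 µM test solutions prepared from DMSO stocks as for the Hoechst 33342 assay, in Krebs-HEPES pH 7.4. Absorbance at an absorption peak maximum recorded every 120 s for 2 h at room temperature by UV/visible spectrophotometer.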

[14] = Solubility in pH 7.4 Krebs-HEPES buffer assessed as compound precipitation at 10 uM after 2 hrs by UV-visible spectrophotometric analysis; format: physicochemical; details: pH 7.4, 2 h; method in brief: as §3
[15] = Solubility in pH 7.4 Krebs-HEPES buffer at 10 uM after 2 hrs by UV-visible spectrophotometric analysis; format: physicochemical; details: pH 7.4, 2 h; method in brief: as §3
[16] = target: ATP-dependent translocase ABCB1 (Homo sapiens, UniProt P08183); assay: Inhibition of ABCB1 in human A2780/ADR cells assessed as reduction in calcein AM efflux pre-incubated for 30 mins before calcein AM addition and measured for 60 mins by microplate reader analysis relative to control; format: cell-based
Sequence of ATP-dependent translocase ABCB1 (P08183 whole entry): as the sequence (P08183 whole entry) above

| Compound | GI50 at 72 h [1] [µM] | GI50 at 72 h [2] [µM] | inhibition at 1 h, 10 µM [3] [%] | IC50 [4] [nM] | Ratio [5] | Ratio [6] | Activity [7] | IC50 [8] [nM] | IC50 [9] [nM] | selectivity ratio [10] | inhibition (INH) [11] | IC50 [12] [nM] | Activity [13] [%] | Activity [14] [%] | solubility [15] | IC50 [16] [µM] |
| --- | --- | --- | --- | --- | --- | --- | --- | --- | --- | --- | --- | --- | --- | --- | --- | --- |
| O=C(c1ccccc1)N1CCc2c([nH]c3ccccc23)C1c1ccc(Cl)c(Cl)c1 (stereo not given) | 7.29 | 6.95 | < 25 | 328 | <=20 | <=20 | Dose-dependent effect | 31 | 262 | 8.4 | Active | 365 |  |  |  |  |
| O=C(c1ccccc1)N1CCc2c([nH]c3ccccc23)C1c1ccc(Cl)cc1 (stereo not given) | 16.4 | 18.1 | < 25 | 741 | 20 - 30 | 20 - 30 | Dose-dependent effect | 60 | 560 | 9.3 | Active | 784 |  |  |  |  |
| O=C(c1ccccc1)N1CCc2c([nH]c3ccccc23)C1c1ccccc1Br (stereo not given) |  |  | < 25 | > 10000 |  |  |  |  |  |  |  |  | 40 |  |  |  |
| O=C(c1ccccc1)N1CCc2c([nH]c3ccccc23)C1c1ccc(C(F)(F)F)cc1 (stereo not given) |  |  | < 25 | > 10000 |  |  |  |  |  |  |  |  |  | 80 |  |  |
| COc1ccc(C(=O)N2CCc3c([nH]c4ccccc34)C2c2ccc(Cl)c(Cl)c2)cc1 (stereo not given) | 4.83 | 4.67 | < 25 | 233 | <=20 | <=20 | Dose-dependent effect | 26 | 285 | 11 | Active | 237 |  |  | Soluble |  |
| COc1ccc2[nH]c3c(c2c1)CCN(C(=O)c1ccccc1)C3c1ccc(Cl)c(Cl)c1 (stereo not given) | 5.27 | 4.17 | < 25 | 382 | <=20 | <=20 | Dose-dependent effect | 29 | 299 | 10.4 | Active |  |  |  |  |  |
| CCn1c2c(c3ccccc31)CCN(C(=O)c1ccccc1)C2c1ccccc1 (stereo not given) |  |  | > 25 | 10400 |  |  |  |  |  |  |  |  |  |  | Soluble | 9.23 |
| O=C(c1ccccc1)N1CCc2c([nH]c3ccccc23)C1c1cccc([N+](=O)[O-])c1 (stereo not given) |  |  | < 25 | > 10000 |  |  |  |  |  |  |  |  |  | 80 |  |  |
| COc1cccc(C(=O)N2CCc3c([nH]c4ccccc34)C2c2ccc(Cl)c(Cl)c2)c1 (stereo not given) | 6.55 | 5.82 | < 25 | 238 | <=20 | <=20 | Dose-dependent effect | 38 | 262 | 7 | Active | 206 |  |  |  |  |
| O=C(c1ccccc1)N1CCc2c([nH]c3ccccc23)C1c1ccc(Br)cc1 (stereo not given) | 19.4 | 20.6 | < 25 | 687 | 20 - 30 | 20 - 30 | Dose-dependent effect | 112 | 863 | 7.7 | Active |  |  |  |  |  |
| O=C(c1ccccc1)N1CCc2c([nH]c3ccccc23)C1c1ccccc1Cl (stereo not given) |  |  | < 25 | > 10000 |  |  |  |  |  |  |  |  | 40 |  |  |  |
| CC(=O)Nc1ccc(C2c3[nH]c4ccccc4c3CCN2C(=O)c2ccccc2)cc1 (stereo not given) |  |  | > 25 | 7820 |  |  |  |  |  |  |  |  |  |  | Soluble | 7.4 |
| O=C(c1ccccc1)N1CCc2c([nH]c3ccccc23)C1c1ccccc1 (stereo not given) | 12.4 | 12.9 | > 25 | 2780 |  |  | Dose-dependent effect | 196 | 2020 | 10.3 | Active |  |  |  | Soluble | 7.94 |
| COc1ccc2c(c1)[nH]c1c(C)nccc12 [HARMINE] | 2.3 | 2.42 |  |  |  |  |  |  |  |  | Not Active |  |  |  |  |  |
